From ChEMBL document CHEMBL4004866, “6-Benzylidene-2-[4-(pyridin-3-ylcarboxy)benzylidene]cyclohexanones: A novel cluster of tumour-selective cytotoxins” (Bioorg Med Chem Lett, 2017)
pIC50: −log10 of the molar value. Activity calls are given as the source filed them. No cut-off for these calls is given here.

Experiments:
[1] = Cytotoxicity against human Molt4/C8 cells assessed as growth inhibition after 72 hrs by coulter counter method; format: functional, cell-based; details: Molt4/C8, 72 h
CCRF-CEM = assay: Cytotoxicity against human CEM cells assessed as growth inhibition after 72 hrs by coulter counter method; format: functional, cell-based
L1210 = assay: Cytotoxicity against mouse L1210 cells assessed as growth inhibition after 48 hrs by coulter counter method; format: functional, cell-based; details: L1210, 48 h
HL-60 = assay: Cytotoxicity against human HL60 cells after 48 hrs by MTT assay; format: functional; details: HL-60, 48 h
HSC-2 [2] = assay: Cytotoxicity against human HSC2 cells after 48 hrs by MTT assay; format: functional; details: HSC-2, 48 h
HSC-3 [3] = assay: Cytotoxicity against human HSC3 cells after 48 hrs by MTT assay; format: functional; details: HSC-3, 48 h
HSC-4 = assay: Cytotoxicity against human HSC4 cells after 48 hrs by MTT assay; format: functional; details: HSC-4, 48 h
[4] = Cytotoxicity against HGF after 48 hrs by MTT assay; format: cell-based; details: human, HGF cells
Outline: (§1)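 Nonmalignant human cells were exposed to compounds for 48 h at 37 °C. CC50 was taken as the concentration cytotoxic to 50% of cells.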

[5] = Cytotoxicity against human HPC after 48 hrs by MTT assay; format: cell-based; details: HPC cells; outline: as §1
[6] = Cytotoxicity against HPLF after 48 hrs by MTT assay; format: cell-based; details: human, HPLF cells; outline: as §1
[7] = Selectivity index, ratio of CC50 for HGF to CC50 for human HL60 cells; details: pooled result: one value given for 3 cell lines, strains, targets or settings
[8] = Selectivity index, ratio of CC50 for HGF to CC50 for human HSC2 cells; details: pooled result: one value given for 3 cell lines, strains, targets or settings
[9] = Selectivity index, ratio of CC50 for HGF to CC50 for human HSC3 cells; details: pooled result: one value given for 3 cell lines, strains, targets or settings
[10] = Selectivity index, ratio of CC50 for HGF to CC50 for human HSC4 cells
[11] = Selectivity index, ratio of CC50 for human HPC to CC50 for human HSC4 cells
[12] = Selectivity index, ratio of CC50 for HPLF to CC50 for human HSC4 cells
Mus musculus [13] = assay: Toxicity in mouse assessed as mortality at 30 to 300 mg/kg, ip after 0.5 to 4 hrs; format: organism-based; details: in vivo
Outline: (§2)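 Mice were given compound intraperitoneally at 30, 100 and 300 mg/kg. Animals were checked for survival and neurological deficit at 0.5 and 4 h after dosing.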

Rattus norvegicus [14] = assay: Toxicity in rat assessed as overt toxicity at 30 mg/kg, po after 0.25 to 4 hrs; format: organism-based; details: in vivo
Outline: (§3)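 Rats received a single oral dose and were examined for overt toxicity at 0.25, 0.5, 1, 2 and 4 h.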

[15] = Toxicity in ip dosed mouse; format: organism-based; details: in vivo; outline: as §2
HSC-2 [16] = assay: Induction of apoptosis in human HSC2 cells assessed as PARP1 cleavage at 7 uM after 24 hrs by chemiluminescence method; format: functional, cell-based
HSC-3 [17] = assay: Induction of apoptosis in human HSC3 cells assessed as PARP1 cleavage at 7 uM after 24 hrs by chemiluminescence method; format: functional, cell-based
HSC-2 [18] = assay: Cell cycle arrest in human HSC2 cells assessed as accumulation at G0/G1 phase at 7 uM after 24 hrs by propidium iodide staining-based method (reference value: 73%); format: functional
HSC-2 [19] = assay: Cell cycle arrest in human HSC2 cells assessed as accumulation at S phase at 7 uM after 24 hrs by propidium iodide staining-based method (reference value: 13%); format: functional
HSC-2 [20] = assay: Cell cycle arrest in human HSC2 cells assessed as accumulation at G2/M phase at 7 uM after 24 hrs by propidium iodide staining-based method (reference value: 11%); format: functional
Mus musculus [21] = assay: Neurotoxicity in mouse at 300 mg/kg, ip after 0.5 hrs; format: toxicity, organism-based; details: in vivo
Outline: (§4)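 Mice received intraperitoneal doses of 30, 100 and 300 mg/kg. Animals were scored for survival and neurological deficit at 0.5 and 4 h after dosing.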

Mus musculus [22] = assay: Neurotoxicity in mouse at 300 mg/kg, ip after 4 hrs; format: toxicity, organism-based; details: in vivo; outline: as §4
Rattus norvegicus [23] = assay: Toxicity in rat assessed as overt toxicity at 50 mg/kg, po after 0.25 to 4 hrs; format: organism-based; details: in vivo; outline: as §3
[24] = Chemical stability in deuterium oxide/deuterated dimethylsulfoxide after 48 hrs by 1H NMR method; format: physicochemical
Outline: (§5)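 Compound solutions were incubated for 48 h at 37 °C, the same time and temperature as the in vitro assays, and checked for hydrolysis to the corresponding phenol.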

[25] = Chemical stability in pH 7.4 buffer/dimethylsulfoxide after 48 hrs by 1H NMR method; format: physicochemical; details: pH 7.4, 48 h; outline: as §5
Serum = assay: Drug metabolism in rat serum/dimethylsulfoxide assessed as 6-benzylidene-2-(4-hydroxybenzylidene)cyclohexanone formation after 48 hrs by 1H NMR method; format: ADME, cell-free; outline: as §5

| Compound | pIC50 [1] | pIC50 (CCRF-CEM) | pIC50 (L1210) | CC50 (HL-60) | CC50 (HSC-2 [2]) | CC50 (HSC-3 [3]) | CC50 (HSC-4) | CC50 at 48 h [4] | CC50 at 48 h [5] | CC50 at 48 h [6] | Selectivity Index [7] | Selectivity Index [8] | Selectivity Index [9] | Selectivity Index [10] | Selectivity Index [11] | Selectivity Index [12] | Activity (Mus musculus [13]) | other results |
| --- | --- | --- | --- | --- | --- | --- | --- | --- | --- | --- | --- | --- | --- | --- | --- | --- | --- | --- |
| Cc1ccc(/C=C2\CCC/C(=C\c3ccc(OC(=O)c4cccnc4)cc3)C2=O)cc1 | 5.54 | 5.02 | 4.89 | 1.9 µM | 90.3 µM | 98 µM | 94.3 µM | 184 µM | > 200 µM | 163 µM | >95.8 | >2.02 | >1.86 | >1.93 | >1.93 | >1.93 | Non-Toxic | Activity (Rattus norvegicus [14]): Non-Toxic |
| O=C1/C(=C/c2ccc(O)cc2)CCC/C1=C\c1ccc(O)cc1 | 5.26 | 5.16 | 4.87 |  |  |  |  |  |  |  |  |  |  |  |  |  |  |  |
| O=C1/C(=C/c2ccc(OC(=O)c3cccnc3)cc2)CCC/C1=C\c1ccc([N+](=O)[O-])cc1 | 4.42 | 4.32 | 4.21 | > 200 µM | 112 µM | > 200 µM | > 200 µM | > 200 µM | > 200 µM | > 200 µM | 1 | >1.79 | 1 | 1 | 1 | 1 | Non-Toxic |  |
| O=C1/C(=C/c2ccc(OC(=O)c3cccnc3)cc2)CCC/C1=C\c1ccc(OC(=O)c2cccnc2)cc1 | 4.65 | 3.77 | 3.67 |  |  |  |  |  |  |  |  |  |  |  |  |  | Non-Toxic |  |
| Cc1ccc(/C=C2\CCC/C(=C\c3ccc(OC(=O)c4ccccc4)cc3)C2=O)cc1 | 5.24 | 4.97 | 4.42 |  |  |  |  |  |  |  |  |  |  |  |  |  | Non-Toxic |  |
| N[C@@H](Cc1ccc(N(CCCl)CCCl)cc1)C(=O)O [MELPHALAN] |  |  |  | 0.89 µM | 12 µM | 46 µM | 46 µM | 73 µM | 37 µM | 92 µM | 75.6 | 5.61 | 1.46 | 1.46 | 1.46 | 1.46 |  | LD50 [15]: 21.7 mg/kg |
| O=C1/C(=C/c2ccc(Cl)cc2)CCC/C1=C\c1ccc(OC(=O)c2cccnc2)cc1 | 5.10 | 4.76 | 4.53 | 10.5 µM | 30.5 µM | 33.7 µM | 37.3 µM | 190 µM | 179 µM | 154 µM | 16.6 | 5.71 | 5.16 | 4.67 | 4.67 | 4.67 | Non-Toxic |  |
| COc1ccc(/C=C2\CCC/C(=C\c3ccc(OC(=O)c4cccnc4)cc3)C2=O)cc1 | 5.92 | 5.01 | 5.12 | 2.3 µM | 30.3 µM | 16 µM | 22.7 µM | > 200 µM | > 200 µM | > 200 µM | >87 | >6.6 | >12.5 | >8.81 | >8.81 | >8.81 | Non-Toxic |  |
| Cc1ccc(/C=C2\CCC/C(=C\c3ccc(O)cc3)C2=O)cc1 | 5.28 | 5.37 | 5.13 |  |  |  |  |  |  |  |  |  |  |  |  |  |  |  |
| O=C1/C(=C/c2ccc(O)cc2)CCC/C1=C\c1ccc(Cl)cc1 | 5.31 | 5.57 | 5.19 |  |  |  |  |  |  |  |  |  |  |  |  |  |  |  |
| O=C(O)c1cccnc1 [NIACIN] | < 3.30 | < 3.30 | < 3.30 | > 200 µM | > 200 µM | > 200 µM | > 200 µM | > 200 µM | > 200 µM | > 200 µM | 1 | 1 | 1 | 1 | 1 | 1 |  |  |
| O=C1/C(=C/c2ccccc2)CCC/C1=C\c1ccc(O)cc1 | 5.29 | 5.24 | 5.14 |  |  |  |  |  |  |  |  |  |  |  |  |  |  |  |
| O=C1/C(=C/c2ccccc2)CCC/C1=C\c1ccc(OC(=O)c2ccccc2)cc1 | 4.98 | 4.39 | 4.33 |  |  |  |  |  |  |  |  |  |  |  |  |  | Non-Toxic |  |
| COc1ccc(/C=C2\CCC/C(=C\c3ccc(O)cc3)C2=O)cc1 | 5.38 | 5.25 | 5.16 |  |  |  |  |  |  |  |  |  |  |  |  |  |  |  |
| O=C1/C(=C/c2ccccc2)CCC/C1=C\c1ccc(OC(=O)c2cccnc2)cc1 | 5.79 | 5.14 | 5.06 | 1.5 µM | 12.5 µM | 17.7 µM | 15.9 µM | 116 µM | 142 µM | 60 µM | 70.7 | 8.48 | 5.99 | 6.67 | 6.67 | 6.67 | Non-Toxic | Activity (HSC-2 [16]): Active; Activity (HSC-3 [17]): inactive; Activity (HSC-2 [18]): 86%; Activity (HSC-2 [19]): 9.7%; Activity (HSC-2 [20]): 1.5%; Activity (Mus musculus [21]): Toxic; Activity (Mus musculus [22]): Non-Toxic; Activity (Rattus norvegicus [23]): Non-Toxic; Stability [24]: Stable; Stability [25]: Stable; Drug metabolism (Serum): Metabolite_Notdetected |
